The full list was thinned out, with hits kept by preference.
PostGolgi yeast – growth inhibition of a yeast mutant, post-Golgi transport screen. post-Golgi transport phenotypic cell assay. inhibition, % at 10 µM. actives 0.9% (n = 98,000);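 further: yeast cells grown in 1536-well plates; yeast grown about 18 h at 30C before absorbance read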
Yeast growth inh – chemicals that inhibit yeast BB579 growth in restrictive medium (lifespan-shortening candidates); S. cerevisiae BB579 growth, OD615, 48 h; inhibition, % at 10 µM; actives 0.51% (n = 140,000);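 active means inhibition above a set limit, 3 SD over the mean compound inhibition, cut at about 44% in these data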
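controls = amphotericin B 10 µg/mL, positive | assay system = DeaD yeast strain BB579 | schedule = 48 h compound exposure at 30 °C after 4 h preincubation | detection = OD615 turbidity measurement | medium = restrictive CSMM-D medium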
PostGolgi ctrl – growth of the yeast control strain, post-Golgi counter-screen; efflux-deficient yeast background strain, growth absorbance A615, 16 h; inhibition, % at 10 µM; actives 5% (n = 98,000)
Yeast lifespan up – yeast lifespan extension; S. cerevisiae growth with nicotinamide, OD615; deaD strain in restrictive glucose medium; inhibition of the nicotinamide effect, % at 10 µM; actives 0.68% (n = 130,000); AID 775;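 active means inhibition above a set limit, placed 3 SD over the median of all compounds, cut at about 26% in these data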
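Material: Modified budding yeast, DeaD strain | Medium: Restrictive glucose medium | Probe or stimulus: 1.5 mM nicotinamide | Dosing: Single dose 10 µM compound, 0.25% DMSO | Times: 48 h at 30 °C | Technique: OD615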
Hits are given with their value; . = inactive; / = no result given. Unless noted, no stated cut-off is given here; in the data, active means inhibition above about 30%; inactive means the rest.

SMILES	PostGolgi yeast	Yeast growth inh	PostGolgi ctrl	Yeast lifespan up
CCCCOC(=O)n1c(=S)oc2cc(Cl)ccc21	.	97.7	.	.
Cc1cc(Cl)ccc1OCC(=O)NCCCCc1ccccc1	/	.	/	.
Cc1ccc(C(=O)Nc2nc3ccccc3s2)s1	.	.	.	.
CCOC(=O)c1c(N2C(=O)Nc3cc(Cl)c(Cl)cc3N2O)sc2c1CCCCC2	.	.	.	.
Cn1c(=O)n(CCc2ccccc2)c(=O)c2c1nc1n2CCCN1CCc1ccccc1	.	.	37.0	.
CN1C(=O)C(Cl)(Cl)C(=O)c2ccccc21	/	.	/	47
CC(C)NC(=O)NC(=O)COC(=O)c1cccc(S(=O)(=O)N2CCCCC2)c1	/	.	/	.
CC(C)(C)c1ccc(OCc2nc(-c3ccccn3)no2)c(Br)c1	.	.	32	.
Cc1csc(NC(=O)CSc2nnc(Cn3c(=O)sc4ccccc43)n2-c2ccccc2)n1	.	.	.	.
CCCCOC(=O)n1c(=O)oc2cc(S(=O)(=O)N3CCCCC3)ccc21	.	.	.	68.5
CCCCCCCCCCCCCCCC(O)C(N)CO (configuration not stated)	/	100	/	.
CCOC(=O)c1ccc(Nc2nc(-c3cccnc3)nc3ccccc23)cc1	.	.	.	.
CN(C)CCNC=C(C(=O)Nc1ccc(Cl)cc1Cl)C(=O)Nc1ccc(Cl)cc1Cl	40	99	99	.
COC(=O)c1ccc(NC(=O)CCN2CCN(Cc3ccccc3)CC2)cc1	/	.	/	/
COc1ccccc1N1CCN(C(=O)c2cc(-c3ccc(C)cc3)on2)CC1	.	.	.	.
c1ccc(-c2nnc(-c3ccccn3)nc2NC2CCCCC2)cc1	40	94	87	.
Cc1ccccc1C(=O)NNC(=S)NC(=O)c1ccccc1	/	.	/	30
O=C(c1ccccc1)c1nn(-c2ccccc2)c(=O)cc1C(F)(F)F	.	.	.	.
Cc1ccc(N=Nc2c(N)nn(-c3ccccc3)c2N)cc1	/	.	/	.
CCc1ccc(CC2S/C(=C(\C#N)C(C)=O)NC2=O)cc1 (configuration not stated)	.	.	.	44
Cc1ccsc1/C=c1\sc2ncnn2c1=O	.	.	.	.
Cc1ccc(NC(=O)CCC(=O)NNC(=O)/C=C/C(=O)O)c(C)c1	/	.	/	.
CC(=O)NC(CCS(C)(=O)=O)C(=O)Nc1cc(Cl)ccc1Cl (configuration not stated)	.	.	32	.
CC(C)COC(=O)c1cc(=O)[nH]c2ccccc12	.	.	.	.
COC(=O)c1cccc(Nc2nc3ccccc3nc2C)c1	.	.	53.5	.
SMILES	PostGolgi yeast	Yeast growth inh	PostGolgi ctrl	Yeast lifespan up
CC(C)(C)N1C(=O)c2ccc(C(=O)NCc3ccco3)cc2C1=O	.	.	.	.
CC(C)Oc1ccc(CNC2CCOC(C)(C)C2)cc1 (configuration not stated)	.	.	42	.
O=[N+]([O-])c1ccc(/C=C2\CCC(C3=CCCC3)=C2N2CCOCC2)cc1	/	.	/	.
CC(C)CC(=O)/C=C/n1c(=S)oc2ccccc21	/	.	/	.
O=C(O)c1cccc2cccnc12	.	.	.	.
Cc1cc(NCCN2CCOCC2)n2nc(C)c(-c3ccccc3)c2n1	.	.	.	.
CC(C)CCNc1nc2c(c(=O)n(Cc3cccc(F)c3)c(=O)n2C)n1C	.	.	40.6	.
N#CCC(=N)N1CCN(c2ccccc2Cl)CC1	.	.	.	.
COc1ccccc1C(=O)N(Cc1nc(-c2ccc(Cl)cc2)no1)C(C)C	.	.	32	.
NS(=O)(=O)c1ccc(NC(=O)CN2CCCCC2)cc1	.	.	.	.
CC(=O)C1=C(N2CCCCC2)CCC1=O	.	.	32	.
CC(C)N1C2OC(C3OC4C(O3)N(C(C)C)S(=O)(=O)N4C(C)C)OC2N(C(C)C)S1(=O)=O (configuration not stated)	104	.	96	.
CCN(CC(=O)NCc1ccc(F)cc1)CC(O)COCc1cccc(OC)c1 (configuration not stated)	.	.	.	.
CC(C)C(c1nnnn1Cc1ccco1)N1CCN(c2nc3ccccc3s2)CC1 (configuration not stated)	.	.	41.1	.
O=C(CN(CC1CCCO1)C(=O)CNS(=O)(=O)c1ccc(Cl)cc1)NCC1CCCO1 (configuration not stated)	/	.	/	/
Cc1cccc(CSc2nnc(-c3cccs3)n2Cc2ccco2)c1	.	.	.	.
O=C(Nc1ccccc1)Nc1ccc(C(=O)N2CCOCC2)cc1	.	.	.	.
COC(=O)C1C/C(=N\NS(=O)(=O)c2ccc(C)cc2)c2ccsc2C1 (configuration not stated)	/	.	/	.
O=[N+]([O-])c1cc(-n2cnnn2)ccc1N1CCC(Cc2ccccc2)CC1	.	.	74	.
COc1ccc(C(=O)N2CCN(C(=O)Cc3ccccc3)CC2)cc1OC	.	.	46.5	.
O=C(COc1ccc(Cl)cc1Cl)NCCSc1ccc(Cl)cc1	.	.	43	.
CCN(CC)C(=O)COC(=O)c1cc(-c2ccc(OC)cc2)nc2ccccc12	.	.	40	.
N#Cc1ccccc1NC(=O)c1ccc2c(Cl)c3c(nc2c1)CCCC3	/	45	/	.
COc1ccc2c(c1)CCc1c(C(=O)Nc3c(C)nn(Cc4ccccc4)c3C)noc1-2	.	.	.	.
O=S(=O)(Nc1ccc(N2CCCCC2)cc1)c1cccc2cccnc12	.	.	38	.
SMILES	PostGolgi yeast	Yeast growth inh	PostGolgi ctrl	Yeast lifespan up
CC1=C(C(=O)OC(C)C)C(c2cccs2)C(C(=O)OC(C)C)=C(C)N1	/	.	/	.
Cc1cccnc1Nc1nc(-c2ccc(O)c(O)c2)cs1	.	.	83	.
CCOc1ccc(C(O)C(CN2CCOCC2)c2ccccc2)cc1 (configuration not stated)	.	.	37	.
O=C(Cn1cccc1C(=O)c1ccccc1)NCc1cccs1	.	.	.	.
O=C(CS(=O)(=O)Cc1ccccc1)Nc1nc2ccccc2s1	.	.	.	.
Cc1c(-c2ccccc2)oc2c(C(=O)OCC(=O)Nc3ccc(C(N)=O)cc3)cccc2c1=O	/	.	/	.
C=C(C)C1CC=C(CN2CCC(C(=O)OCC)CC2)CC1 (configuration not stated)	78	.	.	.
CCN(CC)S(=O)(=O)c1cccc(NC(=O)C(=O)c2c(-c3ccccc3)cc3ccccn23)c1	.	.	72	.
COc1cc(/C=N/NC(N)=S)ccc1OCc1ccc(C)cc1	/	.	/	.
c1ccc(NCc2cccnc2)cc1	.	.	.	.
COC(=O)n1c(=S)oc2cc(Cl)ccc21	.	.	.	.
Cc1cccc(/C(N)=N/OC(=O)c2ccc(F)cc2)c1	/	95	/	.
O=c1nc2c(-c3ccccc3F)n[nH]n2c2ccccc12	.	.	.	.
CCOc1ccc2[nH]c(=O)c(CN(Cc3cccs3)C(CC)c3nnnn3C(C)(C)CC)cc2c1 (configuration not stated)	.	.	37	.
